# Source: ChEMBL document CHEMBL3259596, “Lactam and oxazolidinone derived potent 5-hydroxytryptamine 6 receptor antagonists” (Bioorg Med Chem Lett, 2014)
# Tested on: Brain
# Assay: Drug uptake in rat brain at 5 mg/kg, po after 6 hrs
# Type: ADME, organism-based
# Design: dose 5 mg/kg, route oral
# Conditions: in vivo; call rule not given here
# In short: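 Rats dosed orally at 5 mg/kg. Compound measured in brain 6 h after dosing.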
row,Compound,Drug uptake
1,"O=C1CC(c2ccccc2)CN1c1cnc2c(N3CCNCC3)cccc2c1 (single isomer, unassigned; enantiomer 1)",Active

# Target: T1, 5-hydroxytryptamine receptor 6 (Homo sapiens, UniProt P50406)
# T1 sequence (P50406 whole entry): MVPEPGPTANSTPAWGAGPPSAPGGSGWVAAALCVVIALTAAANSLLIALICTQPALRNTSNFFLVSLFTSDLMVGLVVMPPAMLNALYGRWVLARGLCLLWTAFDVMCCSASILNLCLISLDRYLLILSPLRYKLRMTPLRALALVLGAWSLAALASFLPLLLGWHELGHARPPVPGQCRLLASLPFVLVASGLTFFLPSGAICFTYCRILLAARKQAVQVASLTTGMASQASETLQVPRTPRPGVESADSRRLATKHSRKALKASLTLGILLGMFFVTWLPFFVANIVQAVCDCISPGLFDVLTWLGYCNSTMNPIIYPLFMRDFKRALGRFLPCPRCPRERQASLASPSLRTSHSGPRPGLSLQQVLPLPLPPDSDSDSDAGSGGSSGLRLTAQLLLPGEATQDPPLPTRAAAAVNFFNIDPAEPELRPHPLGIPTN
# Assay: Antagonist activity at human 5-HT6 receptor assessed as inhibition of 5-HT-induced cAMP level treated for 10 mins prior to 5-HT challenge for 30 mins by homogeneous time-resolved fluorescent assay
# Type: functional
# Conditions: not given
row,Compound,IC50
1,O=C1CC(c2ccccc2)CN1c1cnc2c(N3CCNCC3)cccc2c1 (racemic),15 nM
2,"O=C1CC(c2ccccc2)CN1c1cnc2c(N3CCNCC3)cccc2c1 (single isomer, unassigned; enantiomer 1)",8 nM

# Target: T2, 5-hydroxytryptamine receptor 2C (Homo sapiens, UniProt P28335)
# T2 sequence (P28335 whole entry): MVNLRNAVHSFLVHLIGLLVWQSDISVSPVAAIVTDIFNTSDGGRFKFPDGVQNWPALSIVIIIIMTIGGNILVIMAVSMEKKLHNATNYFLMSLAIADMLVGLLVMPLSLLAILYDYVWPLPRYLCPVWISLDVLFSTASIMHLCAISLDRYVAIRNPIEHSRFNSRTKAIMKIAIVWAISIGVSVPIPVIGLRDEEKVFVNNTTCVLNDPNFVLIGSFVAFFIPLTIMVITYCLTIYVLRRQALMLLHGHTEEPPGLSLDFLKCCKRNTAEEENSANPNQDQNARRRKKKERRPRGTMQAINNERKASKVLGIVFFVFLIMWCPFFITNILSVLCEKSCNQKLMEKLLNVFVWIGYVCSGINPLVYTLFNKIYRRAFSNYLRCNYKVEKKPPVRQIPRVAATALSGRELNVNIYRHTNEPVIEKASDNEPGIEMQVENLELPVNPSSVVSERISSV
# Assay: Binding affinity to 5-HT2C receptor (unknown origin)
# Conditions: not given
row,Compound,Ki
1,"O=C1CC(c2ccccc2)CN1c1cnc2c(N3CCNCC3)cccc2c1 (single isomer, unassigned; enantiomer 1)",> 30000 nM

# Target: T1, 5-hydroxytryptamine receptor 6
# Assay: Displacement of [3H]LSD from human recombinant 5-HT6 receptor expressed in CHO-K1 cell membrane after 3 hrs by liquid scintillation counting analysis
# Type: cell membranes
# Conditions: not given
# In short: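 Membranes from CHO-K1 cells stably expressing human 5-HT6, 1.75 µg protein, preincubated with scintillation beads 30 min at 4 °C. Buffer was 50 mM Tris-HCl pH 7.4, 4 mM CaCl2, saponin, 0.1% ascorbic acid. Incubated 3 h at room temperature with 4 nM [3H]LSD (Kd 2.3 nM) over half-log dilutions. Nonspecific binding defined with 10 µM serotonin. IC50 from variable-slope fit, Ki by Cheng-Prusoff, mean of three experiments.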
row,Compound,Ki
1,O=C1CC(c2ccccc2)CN1c1cnc2c(N3CCNCC3)cccc2c1 (racemic),2.6 nM
2,O=C1OC(c2ccccc2Cl)CN1c1cccc(OC2CCNCC2)c1 (racemic),240 nM
3,COc1ccccc1C1CN(c2ccc3c(c2)CCNCC3)C(=O)O1 (racemic),87 nM
4,O=C1OC(c2ccccc2F)CN1c1ccc2c(c1)CCNCC2 (racemic),15 nM
5,O=C1OC(c2cccc(Cl)c2)CN1c1ccc2c(c1)CCNCC2 (racemic),10 nM
6,O=C1CC(c2ccccc2)CN1c1ccc2c(c1)CNCC2 (racemic),140 nM
7,O=C1OC(c2ccccc2Cl)CN1c1ccc2c(c1)CNCC2 (racemic),150 nM
8,CN1CCN(c2ncc(N3CC(c4ccccc4)CC3=O)s2)CC1 (racemic),> 30000 nM
9,O=C1CC(c2ccccc2)CN1c1cccc(C2CCNCC2)c1 (racemic),70 nM
10,O=C1CCCN1c1cnc2c(N3CCNCC3)cccc2c1,4900 nM
11,Clc1ccccc1C1CCN(c2ccc3c(c2)CCNCC3)C1 (racemic),650 nM
12,O=C1CC(c2ccccc2)CN1c1ccc2c(c1)CCNCC2 (racemic),54 nM
13,O=C1OC(c2ccccc2Cl)CN1c1ccc2c(c1)CCNCC2 (racemic),47 nM
14,O=C1OC(c2ccccc2Cl)CN1c1cccc(N2CCNCC2)c1 (racemic),140 nM
15,O=C1OC(c2ccccc2Cl)CN1c1ccc(N2CCNCC2)cc1 (racemic),1900 nM
16,O=C1CC(c2ccccc2)CN1c1cnc2c(N3CCCNCC3)cccc2c1 (racemic),10 nM
17,O=C1OC(c2ccccc2Cl)CN1c1ccc2c(c1)CCNC2 (racemic),330 nM

# Further lines, results first:
row,Ki,Compound
1,5700 nM,O=C1CSC2(C(=O)Nc3ccccc32)N1c1ccccc1 (racemic)
2,4100 nM,O=C1CC(c2ccccc2)CN1c1cncc(N2CCNCC2)c1 (racemic)
3,1200 nM,O=C1CC(c2ccccc2)CN1c1ccc2c(c1)CCCNC2 (racemic)
4,100 nM,O=C1CC(c2ccccc2Cl)CN1c1ccc2c(c1)CCNCC2 (racemic)
5,88 nM,COc1cc(OC)cc(N2C(=O)CSC23C(=O)Nc2ccccc23)c1 (racemic)
6,84 nM,O=C1CC(c2ccccc2)CN1c1cccc(N2CCNCC2)c1 (racemic)
7,55 nM,O=C1CC(c2ccccc2)CN1c1ccc2c(N3CCNCC3)ccnc2c1 (racemic)
8,48 nM,O=C1CC(c2ccccc2)CN1c1cccc(N2CCNCC2)n1 (racemic)
9,16 nM,O=C1OC(c2ccccc2)CN1c1ccc2c(c1)CCNCC2 (racemic)

# Target: 5-hydroxytryptamine receptor 2A (Homo sapiens, UniProt P28223)
# Sequence (P28223 whole entry): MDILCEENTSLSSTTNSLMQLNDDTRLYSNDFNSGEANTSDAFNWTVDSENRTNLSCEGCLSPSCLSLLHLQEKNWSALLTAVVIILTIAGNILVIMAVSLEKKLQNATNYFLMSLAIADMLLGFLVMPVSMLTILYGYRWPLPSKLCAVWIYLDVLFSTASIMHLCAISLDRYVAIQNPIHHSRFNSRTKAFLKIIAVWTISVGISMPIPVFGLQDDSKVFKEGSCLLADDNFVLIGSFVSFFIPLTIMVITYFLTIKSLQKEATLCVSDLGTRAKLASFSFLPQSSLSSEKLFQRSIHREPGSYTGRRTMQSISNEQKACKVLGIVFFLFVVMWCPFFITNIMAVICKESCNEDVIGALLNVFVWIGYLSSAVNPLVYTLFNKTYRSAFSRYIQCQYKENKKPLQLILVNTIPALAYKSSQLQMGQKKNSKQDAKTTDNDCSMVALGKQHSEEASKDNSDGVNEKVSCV
# Assay: Binding affinity to 5-HT2A receptor (unknown origin)
# Conditions: not given
row,Compound,Ki
1,"O=C1CC(c2ccccc2)CN1c1cnc2c(N3CCNCC3)cccc2c1 (single isomer, unassigned; enantiomer 1)",3100 nM

# Target: 5-hydroxytryptamine receptor 2B (Homo sapiens, UniProt P41595)
# Sequence (P41595 whole entry): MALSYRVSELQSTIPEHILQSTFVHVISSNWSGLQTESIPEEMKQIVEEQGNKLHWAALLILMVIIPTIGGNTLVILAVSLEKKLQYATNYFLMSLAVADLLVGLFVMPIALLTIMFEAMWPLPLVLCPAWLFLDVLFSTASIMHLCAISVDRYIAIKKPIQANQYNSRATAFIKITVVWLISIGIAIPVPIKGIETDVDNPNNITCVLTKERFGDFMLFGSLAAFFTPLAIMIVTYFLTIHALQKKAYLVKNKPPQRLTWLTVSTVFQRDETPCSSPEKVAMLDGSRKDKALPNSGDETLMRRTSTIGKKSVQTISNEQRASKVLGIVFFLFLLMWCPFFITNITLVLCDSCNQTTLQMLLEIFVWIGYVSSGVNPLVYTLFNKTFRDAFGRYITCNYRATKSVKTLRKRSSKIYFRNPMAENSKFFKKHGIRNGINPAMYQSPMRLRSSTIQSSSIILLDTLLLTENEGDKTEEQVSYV
# Assay: Binding affinity to 5-HT2B receptor (unknown origin)
# Conditions: not given
row,Compound,Ki
1,"O=C1CC(c2ccccc2)CN1c1cnc2c(N3CCNCC3)cccc2c1 (single isomer, unassigned; enantiomer 1)",> 30000 nM
